The results in this text go back to ChEMBL document CHEMBL1141358, “Antioxidant phenylpropanoid-substituted epicatechins from Trichilia catigua” (J Nat Prod, 2007).

The source made the active and inactive calls. The calls are words filed in the database; no cut-off is given here.

Assay [1] is described as follows: DPPH radical scavenging activity. It is filed as functional. The method in brief: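 Samples dissolved in EtOH and diluted to 500, 100, 50 and 10 µg/mL (concentrations before mixing). Each 20 µL aliquot was mixed immediately with 180 µL DPPH, with an EtOH blank. After 20 min, A517 was read. Scavenging was taken as the fall in DPPH absorbance relative to a sample-free DPPH control. IC50 was interpolated from concentration-inhibition curves as the mean of triplicates.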

Assay [2] deals with PC-12. Kind of assay: Neurotrophic effect in rat PC12 cells. It is filed as functional, cell-based. The method in brief: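 PC12 cells without NGF were exposed to test compounds at 1–100 µM and examined for neurotrophic activity.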
In assay [3] the test system is PC-12. Kind of assay: Neurotrophic effect in rat NGF-induced PC12 cells upto 100 uM. Type of assay: functional, cell-based. The method in brief: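 PC12 cells were co-treated with NGF and test compounds at 1–100 µM, then checked for neurotrophic effects.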

As a reminder, the IC50 is the concentration that gives 50% inhibition. On to `O=C1C[C@H](c2ccc(O)c(O)c2)c2c(O)cc3c(c2O1)C[C@@H](O)[C@@H](c1ccc(O)c(O)c1)O3` [CINCHONAIN IC], for which the 50% inhibitory concentration (IC50) in assay [1] is 2.5 µM.
Regarding `Oc1cc(O)c2c(c1)O[C@H](c1ccc(O)c(O)c1)[C@@H](O)C2` [CATECHIN], in assay [1], the IC50 came out at 10 µM.
`COC(=O)C[C@@H]1c2cc(O)c(O)cc2Oc2cc(O)c3c(c21)O[C@H](c1ccc(O)c(O)c1)[C@H](O)C3` [CATIGUANIN A] registered an IC50 in assay [1] of 7.1 µM. In addition, the result in the assay on PC-12 [2] and in the assay on PC-12 [3] was inactive.
In turn, `COC(=O)C[C@H]1c2cc(O)c(O)cc2Oc2cc(O)c3c(c21)O[C@H](c1ccc(O)c(O)c1)[C@H](O)C3` [CATIGUANIN B] gave an IC50 in assay [1] of 6.7 µM.
Take `O=C1C[C@@H](c2ccc(O)c(O)c2)c2c(cc(O)c3c2O[C@H](c2ccc(O)c(O)c2)[C@H](O)C3)O1` [CINCHONAIN IA]: 9.4 µM corresponded to half-maximal inhibition in assay [1] (IC50). The outcome with PC-12 [2] and in the assay with PC-12 [3] was inactive.
In assay [1], `O=C1C[C@H](c2ccc(O)c(O)c2)c2c(cc(O)c3c2O[C@H](c2ccc(O)c(O)c2)[C@H](O)C3)O1` [CINCHONAIN IB] gave an IC50 of 5.1 µM.
`O=C1C[C@@H](c2ccc(O)c(O)c2)c2c(O)cc3c(c2O1)C[C@@H](O)[C@@H](c1ccc(O)c(O)c1)O3` [CINCHONAIN ID] yielded an IC50 in assay [1] of 2.3 µM.
